As usually defined, the inhibition is the change of the read-out against control, counted positive when it falls. What is called MIC90 is an inhibitory concentration at the 90% level, which refers to growth in some studies and to a panel of isolates in others. For orientation: IC50 means the point on the concentration scale where inhibition reaches its midpoint. Lower therefore signals greater potency in that assay. For orientation: IC90 means the concentration needed for an effect of 90%. A low value points to greater potency.

Converted amounts (≈) assume the structure as drawn. Bounds are passed on as bounds.

Test [1] relates to Mycobacterium tuberculosis. Briefly: Antimycobacterial activity against Mycobacterium tuberculosis H37Rv ATCC 27294 at 12.5 ug/ml after 7 days by microplate Alamar blue assay relative to control. It counts as functional. To be noted: H37Rv ATCC 27294, 168 h. The procedure, abridged:
(§1)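 Cycle 1 HTS MABA: M. tuberculosis H37Rv ATCC 27294 in 7H12 broth, 384-well, final 1% DMSO. Ten twofold dilutions, typically 100 to 0.195 µg/mL. Amikacin controls at 0.17 and 3.20 µM; the high level serves as background for percent inhibition. 7 days at 37 °C, ~95% humidity. Fluorescence read at 535 nm excitation / 590 nm emission.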

Test [2] has as its system Mycobacterium tuberculosis. As to the kind of experiment: Antimycobacterial activity against Mycobacterium tuberculosis H37Rv ATCC 27294 at 100 ug/ml after 7 days by microplate Alamar blue assay relative to control. Type of test: functional. The conditions noted are these: H37Rv ATCC 27294, 168 h. The procedure, abridged:
as §1

For test [3], the system named is Mycobacterium tuberculosis. As to the kind of experiment: Antimycobacterial activity against Mycobacterium tuberculosis H37Rv ATCC 27294 at 1.56 ug/ml after 7 days by microplate Alamar blue assay relative to control. Type of test: functional. The conditions noted are these: H37Rv ATCC 27294, 168 h. The procedure, abridged:
as §1
(In general: Alamar Blue is a resazurin reagent that responds to reducing activity.)

Test [4] has as its system Mycobacterium tuberculosis. As to the kind of experiment: Antimycobacterial activity against Mycobacterium tuberculosis H37Rv ATCC 27294 at 50 ug/ml after 7 days by microplate Alamar blue assay relative to control. Type of test: functional. To be noted: H37Rv ATCC 27294, 168 h. The procedure, abridged:
as §1

Test [5] has as its system Mycobacterium tuberculosis. As to the kind of experiment: Antimycobacterial activity against Mycobacterium tuberculosis H37Rv ATCC 27294 after 7 days by broth microdilution assay. It counts as functional. To be noted: H37Rv ATCC 27294, 168 h. The procedure, abridged: as §1
(In general: Dilution methods test growth across graded concentrations, often in twofold steps.)

In test [6] the test system is Mycobacterium tuberculosis. As to the kind of experiment: Antimycobacterial activity against Mycobacterium tuberculosis H37Rv ATCC 27294 after 7 days by microplate Alamar blue assay. Type of test: functional, organism-based. To be noted: H37Rv ATCC 27294, 168 h. The procedure, abridged:
as §1

Test [7] deals with Mycobacterium tuberculosis. Briefly: Antimycobacterial activity against Mycobacterium tuberculosis H37Rv ATCC 27294 at 0.79 ug/ml after 7 days by microplate Alamar blue assay relative to control. It counts as functional. To be noted: H37Rv ATCC 27294, 168 h. The procedure, abridged: as §1
Test [8] relates to Mycobacterium tuberculosis. Briefly: Antimycobacterial activity against Mycobacterium tuberculosis H37Rv ATCC 27294 at 25 ug/ml after 7 days by microplate Alamar blue assay relative to control. Type of test: functional. The conditions noted are these: H37Rv ATCC 27294, 168 h. The procedure, abridged:
as §1

Test [9] has as its system Mycobacterium tuberculosis. Briefly: Antimycobacterial activity against Mycobacterium tuberculosis H37Rv ATCC 27294 at 0.16 to 0.31 ug/ml after 7 days by microplate Alamar blue assay relative to control. Type of test: functional. The procedure, abridged: as §1
Test [10] concerns Mycobacterium tuberculosis. Briefly: Antimycobacterial activity against Mycobacterium tuberculosis H37Rv ATCC 27294 at 0.08 ug/ml after 7 days by microplate Alamar blue assay relative to control. It counts as functional. The conditions noted are these: H37Rv ATCC 27294, 168 h.
For test [11], the system named is Mycobacterium tuberculosis. As to the kind of experiment: Antimycobacterial activity against Mycobacterium tuberculosis H37Rv ATCC 27294 at 0.63 ug/ml after 7 days by microplate Alamar blue assay relative to control. Type of test: functional. To be noted: H37Rv ATCC 27294, 168 h. The procedure, abridged:
as §1

Test [12] deals with Mycobacterium tuberculosis. As to the kind of experiment: Antimycobacterial activity against Mycobacterium tuberculosis H37Rv ATCC 27294 at 1.25 to 5 ug/ml after 7 days by microplate Alamar blue assay relative to control. It counts as functional. The procedure, abridged: as §1

`CCOC(=O)c1cc(C(N)=O)n2ccc(-c3ccncc3)cc12`: the inhibition at 12.5 µg/mL in test [1] was found to be 4%. Moreover, the inhibition at 100 µg/mL in test [2] was -17%. In addition, in test [3], the inhibition at 1.56 µg/mL is 2.8%. The inhibition at 50 µg/mL in test [4] was found to be 2%. Besides, in test [5], the MIC90 was over 100 µM. In addition, in test [6], the IC50 was over 100 µg/mL and the IC90 was over 100 µg/mL.

Turning to `CCOC(=O)c1cc(C#N)n2ccc(-c3ccncc3)cc12`, the inhibition at 0.79 µg/mL in test [7] turned out to be 8.6%. Also, the inhibition at 12.5 µg/mL in [1] came out at 15.3%. In test [2], the inhibition at 100 µg/mL was found to be 97.2%. The inhibition at 50 µg/mL in test [4] worked out at 84.9%. The MIC90 in [5] is over 100 µM. In test [6], the IC50 was 33.4 µg/mL (≈ 114 µM) and the IC90 worked out at 59.5 µg/mL (≈ 204 µM). Also, the inhibition at 25 µg/mL in test [8] was found to be 21.5%.

In the case of `NCC[C@H](O)C(=O)N[C@@H]1C[C@H](N)[C@@H](O[C@H]2O[C@H](CN)[C@@H](O)[C@H](O)[C@H]2O)[C@H](O)[C@H]1O[C@H]1O[C@H](CO)[C@@H](O)[C@H](N)[C@H]1O` [AMIKACIN], the “inhibition (INH)” value in test [9] was 96%. Further, the inhibition at 0.08 µg/mL in test [10] stood at 79.8%. The inhibition at 0.63 µg/mL in test [11] amounted to 97.3%. For the same compound, in test [12], the “inhibition (INH)” value is listed as 98%. The compound further gave an MIC90 in [5] of 0.16 µM (≈ 0.0937 µg/mL). In test [6], the IC50 turned out to be 0.07 µg/mL (≈ 0.12 µM) and the 90% effect level (IC90) was put at 0.08 µg/mL (≈ 0.137 µM).

In the case of `CCOC(=O)c1cc(C(=O)c2ccccc2)n2ccc(-c3ccn4c(C(=O)c5ccc(OC)cc5)cc(C(=O)OC)c4c3)cc12`, in test [1], the inhibition at 12.5 µg/mL was found to be 0.8%. Besides, the inhibition at 100 µg/mL in test [2] is -4.5%. Besides, the inhibition at 1.56 µg/mL in [3] was -2%. Further, in test [4], the inhibition at 50 µg/mL worked out at 5.3%. Also, the MIC90 in test [5] was over 100 µM. In [6], this compound had an IC50 of over 100 µg/mL and an IC90 of over 100 µg/mL.

On to `CCc1nc(N)nc(N)c1-c1ccc(Cl)cc1` [PYRIMETHAMINE], for which the inhibition at 100 µg/mL in [2] worked out at 95.6%. Also, the inhibition at 50 µg/mL in test [4] was determined as 69.7%. The same compound yielded an MIC90 in test [5] of 100 µM (≈ 24.9 µg/mL). Besides, in test [6], the IC50 worked out at 37.4 µg/mL (≈ 150 µM) and the 90% effect level (IC90) was put at 75 µg/mL (≈ 301 µM). Moreover, in test [8], the inhibition at 25 µg/mL turned out to be 26.7%.

These data come from ChEMBL document CHEMBL3120161, “Antimycobacterial activity of nitrogen heterocycles derivatives: bipyridine derivatives. Part III” (Eur J Med Chem, 2014).
